Experimental data from ChEMBL document CHEMBL1811914, “Bioactive compounds from the aerial parts of Brachystemma calycinum and structural revision of an octacyclopeptide” (J Nat Prod, 2011).
The source made the active and inactive calls. The rule behind the calls is not given here. Where a SMILES comes first, the peptide text is derived from it.

How the values were obtained:
CRL-2573 [1] = test: Inhibition of high glucose-induced IL-6 secretion in rat CRL-2573 cells at 10 uM after 24 hrs by ELISA; assay type: functional, cell-based
Outline: (§1)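 Rat mesangial cells (CRL-2573) grown in DMEM with 5.6 mM D-glucose (pH 7.4), 20% FCS, penicillin/streptomycin, 10 mM HEPES. At 80% confluence, growth arrested in 0.5% FCS for 24 h. Pretreated 1 h with compound (1 or 10 μM), then high glucose 24 h. Supernatant analyte quantified by sandwich ELISA, normalized to total cell protein (BCA).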

CRL-2573 [2] = test: Inhibition of high glucose-induced CCL2 secretion in rat CRL-2573 cells at 10 uM after 24 hrs by ELISA; assay type: functional, cell-based; outline: as §1
CRL-2573 [3] = test: Inhibition of high glucose-induced collagen-4 secretion in rat CRL-2573 cells at 10 uM after 24 hrs by ELISA; assay type: functional, cell-based; outline: as §1
RAW264.7 = test: Inhibition of LPS-induced nitric oxide production in […] cells at 25 uM; assay type: functional, cell-based
CRL-2573 [4] = test: Inhibition of high glucose-induced collagen-1 secretion in rat CRL-2573 cells at 10 uM after 24 hrs by ELISA; assay type: functional, cell-based; outline: as §1
CRL-2573 [5] = test: Antioxidant activity against high glucose-induced intracellular ROS production in rat CRL-2573 cells assessed as carboxymethyl-H2-dichlorofluorescein diacetate conversion to 2',7'-dichlorofluorescein at 1 to 10 uM preincubated for 1 hr prior to high glucose challenge by flow cytometer; assay type: functional, cell-based
Outline: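 Rat mesangial cells cultured and growth-arrested as for secretion assays. Exposed to 5.6 mM (normal) or 25 mM (high) D-glucose for up to 24 h, with or without compound preincubation. Intracellular ROS then measured.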

CRL-2573 [6] = test: Antioxidant activity against high glucose-induced intracellular superoxide ion production in rat CRL-2573 cells at 1 to 10 uM measured every minute for 30 mins by lucigenin-enhanced chemiluminescence assay in presence of NADPH; assay type: functional, cell-based
Outline: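 Homogenates of cultured rat mesangial cells (100 μg/well) assayed by lucigenin-enhanced chemiluminescence. Dark-adapted lucigenin (5 μM) with or without NADPH (100 μM) added immediately before reading. Signal recorded every minute for 30 min.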

[7] = Cytotoxicity in rat CRL-2573 cells at 10 uM after 24 hrs by trypan blue exclusion assay; assay type: cell-based; conditions: crl-2573, 24 h

Row | Structure (SMILES) | inhibition (CRL-2573 [1]) | inhibition (CRL-2573 [2]) | inhibition (CRL-2573 [3]) | inhibition (RAW264.7) | inhibition (CRL-2573 [4]) | Activity (CRL-2573 [5]) | Activity (CRL-2573 [6]) | Activity [7]
1 | CC(C)C[C@@H]1NC(=O)CNC(=O)[C@H](C(C)C)NC(=O)[C@@H]2CCCN2C(=O)[C@H](Cc2ccccc2)NC(=O)[C@H]([C@@H](C)O)NC(=O)[C@@H]2CCCN2C(=O)[C@H]([C@@H](C)O)NC1=O (HELM PEPTIDE1{F.P.V.G.L.T.P.T}$PEPTIDE1,PEPTIDE1,1:R1-8:R2$$$V2.0) | Active | Active | Active |  |  |  |  | 
2 | CC(C)C[C@@H]1NC(=O)CNC(=O)[C@H](C)NC(=O)[C@@H]2CCCN2C(=O)[C@@H]2CCCN2C(=O)[C@H](Cc2ccccc2)NC(=O)[C@H]([C@@H](C)O)NC(=O)[C@H](C)NC1=O (HELM PEPTIDE1{A.G.L.A.T.F.P.P}$PEPTIDE1,PEPTIDE1,1:R1-8:R2$$$V2.0) | Active | Active | Active | inactive | Active | Active | Active | Non-toxic
3 | COC1CCC(=O)N1[C@@H]1C=C(COC(=O)c2ccc[nH]2)CO1 (some centres undefined) | Active | Active | Active |  |  |  |  | 
